We go through 2 molecules from ChEMBL document CHEMBL4406821, “Novel dual inhibitors targeting CDK4 and VEGFR2 synergistically suppressed cancer progression and angiogenesis” (Eur J Med Chem, 2019).

Calls of active or inactive are those of the source. The rule behind the calls is not given here.

The target in data set [1] is Tyrosine-protein kinase BTK (Homo sapiens) (UniProt Q06187). In words: Inhibition of recombinant full length human BTK at 1 uM using LSNLYHQGKFLQT as substrate incubated for 40 mins in presence of [gamma-33P]-ATP by scintillation counting method relative to control. The gist of the method:
(§1)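 Tested at a single 1 uM in an outsourced commercial kinase-profiling panel, read as percent inhibition. Each value is the mean of two independent experiments.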

The target of data set [2] is Glycogen synthase kinase-3 alpha (Homo sapiens) (UniProt P49840). In words: Inhibition of recombinant human GSK3alpha (2 to end residues) at 1 uM using YRRAAVPPSPSLSRHSSPHQS(p) EDEEE as substrate incubated for 40 mins in presence of [gamma-33P]-ATP by scintillation counting method relative to control. The gist of the method:
as §1

Data set [3] is described as follows: Toxicity in NOD/SCID BALB/c mouse xenografted with human SiHa cells assessed as effect on blood parameter by measuring PDW at 40 mg/kg, po administered once two days for 4 times by hematology analyzer. The data set is classed as organism-based. Particulars: in vivo. Background: In xenograft studies the graft and the host belong to different species.
In another data set the test system is HeLa. In words: Antiproliferative activity against human HeLa cells assessed as reduction in cell viability at 40 to 80 nM incubated for 48 hrs by EdU staining based laser scanning confocal microscopy. The data set is classed as functional. Summed up:
(§2)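 Cells, 5×10^4, were seeded in 24-well plates and treated for 48 h. They were then labeled using an EdU Apollo 488 imaging kit with Hoechst 33342 nuclear stain and imaged by laser scanning confocal microscopy. Percent EdU-positive cells = EdU-positive/Hoechst-stained × 100%.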

Data set [4] has as its target Insulin-like growth factor 1 receptor (Homo sapiens) (UniProt P08069). In words: Inhibition of recombinant activated human IGF1R (959 to end residues) at 1 uM using KKKSPGEYVNIEFG as substrate incubated for 40 mins in presence of [gamma-33P]-ATP by scintillation counting method relative to control. Summed up: (§3)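 Kinase panel profiling at 1 μM performed by Eurofins KinaseProfiler; percent inhibition reported as mean of two independent experiments.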

Data set [5] addresses Mast/stem cell growth factor receptor Kit (Homo sapiens) (UniProt P10721). The data set can be described thus: Inhibition of recombinant human cKIT (544 to end residues) at 1 uM using poly(Glu, Tyr) 4:1 as substrate incubated for 40 mins in presence of [gamma-33P]-ATP by scintillation counting method relative to control. Summed up: as §1
The nature of data set [6]: Toxicity in NOD/SCID BALB/c mouse xenografted with human SiHa cells assessed as effect on blood parameter by measuring neutrophils content at 40 mg/kg, po administered once two days for 4 times by hematology analyzer. In kind it is organism-based. Particulars: in vivo.
In data set [7] the target is Tyrosine-protein kinase Fgr (Homo sapiens) (UniProt P09769). In words: Inhibition of recombinant human FGR (2 to end residues) at 1 uM using poly(Glu, Tyr) 4:1 as substrate incubated for 40 mins in presence of [gamma-33P]-ATP by scintillation counting method relative to control.
Sequence of Tyrosine-protein kinase Fgr (Homo sapiens) (P09769 2-529 limits assumed): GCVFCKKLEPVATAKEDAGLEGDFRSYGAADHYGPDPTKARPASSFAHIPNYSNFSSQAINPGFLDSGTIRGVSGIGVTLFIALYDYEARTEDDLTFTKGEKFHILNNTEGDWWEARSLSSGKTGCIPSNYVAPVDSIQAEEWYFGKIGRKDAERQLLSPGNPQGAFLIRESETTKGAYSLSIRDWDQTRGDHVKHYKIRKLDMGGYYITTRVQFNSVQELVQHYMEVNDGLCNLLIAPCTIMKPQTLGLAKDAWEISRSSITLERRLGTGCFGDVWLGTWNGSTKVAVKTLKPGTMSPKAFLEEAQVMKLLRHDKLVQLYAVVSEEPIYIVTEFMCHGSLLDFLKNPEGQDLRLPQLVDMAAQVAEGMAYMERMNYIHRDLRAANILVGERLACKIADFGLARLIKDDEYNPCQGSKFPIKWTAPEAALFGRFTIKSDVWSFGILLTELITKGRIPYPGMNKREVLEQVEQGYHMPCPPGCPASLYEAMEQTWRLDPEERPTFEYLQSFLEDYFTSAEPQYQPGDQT
Data set [8] addresses Ephrin type-B receptor 3 (Homo sapiens) (UniProt P54753). In words: Inhibition of recombinant human EPhB3 (599 to 920 residues) at 1 uM using poly (Glu, Tyr) 4:1 as substrate incubated for 40 mins in presence of [gamma-33P]-ATP by scintillation counting method relative to control.
Data set [9] addresses RAF proto-oncogene serine/threonine-protein kinase (Homo sapiens) (UniProt P04049). The data set can be described thus: Inhibition of recombinant human cRaf (306 to end residues) at 1 uM using unactive MEK1 as substrate incubated for 40 mins in presence of [gamma-33P]-ATP by scintillation counting method relative to control.
Data set [10] deals with Rhodopsin kinase GRK7 (Homo sapiens) (UniProt Q8WTQ7). In words: Inhibition of recombinant human full length GRK7 at 1 uM using casein as substrate incubated for 40 mins in presence of [gamma-33P]-ATP by scintillation counting method relative to control.
Data set [11] concerns the target Testis-specific serine/threonine-protein kinase 3 (Homo sapiens) (UniProt Q96PN8). The data set can be described thus: Inhibition of recombinant human full length TSSK3 at 1 uM using AMARAASAAALARRR as substrate incubated for 40 mins in presence of [gamma-33P]-ATP by scintillation counting method relative to control. The gist of the method: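 Single-point inhibition at 1 uM measured in a commercial kinase profiling panel (KinaseProfiler); each value is the mean of two independent experiments.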

Data set [12] has as its target Protein kinase C theta type (Homo sapiens) (UniProt Q04759). The data set can be described thus: Inhibition of recombinant human full length PKCtheta at 1 uM using histone H1 as substrate incubated for 40 mins in presence of [gamma-33P]-ATP by scintillation counting method relative to control.
Data set [13] relates to Hepatocyte growth factor receptor (Homo sapiens), P08581 [D1246H]. The data set can be described thus: Inhibition of recombinant human Met D1246H mutant (974 to end residues) at 1 uM using KKKGQEEEYVFIE as substrate incubated for 40 mins in presence of [gamma-33P]-ATP by scintillation counting method relative to control.
Data set [14] concerns the target Platelet-derived growth factor receptor alpha (Homo sapiens) (UniProt P16234). In words: Inhibition of recombinant human PDGFRalpha (550 to end residues) at 1 uM using poly(Glu, Tyr) 4:1 as substrate incubated for 40 mins in presence of [gamma-33P]-ATP by scintillation counting method relative to control. The gist of the method: as §1
In data set [15] the target is Activin receptor type-1-like (Homo sapiens) (UniProt P37023). The data set can be described thus: Inhibition of recombinant human ALK1 (142 to end residues) at 1 uM using casein as substrate incubated for 40 mins in presence of [gamma-33P]-ATP by scintillation counting method relative to control. Summed up:
as §3

The target in data set [16] is Bone morphogenetic protein receptor type-1B (Homo sapiens) (UniProt O00238). In words: Inhibition of recombinant human ALK6 (148 to end residues) at 1 uM using casein as substrate incubated for 40 mins in presence of [gamma-33P]-ATP by scintillation counting method relative to control. The gist of the method:
as §3

Data set [17] has as its target Myosin light chain kinase 2, skeletal/cardiac muscle (Homo sapiens) (UniProt Q9H1R3). The data set can be described thus: Inhibition of recombinant human full length MYLK2 at 1 uM using KKLNRTLSFAEPG as substrate incubated for 40 mins in presence of [gamma-33P]-ATP by scintillation counting method relative to control.
Data set [18] has as its target Mitogen-activated protein kinase 14 (Homo sapiens) (UniProt Q16539). In words: Inhibition of recombinant human full length SAPK2a at 1 uM using myelin basic protein as substrate incubated for 40 mins in presence of [gamma-33P]-ATP by scintillation counting method relative to control. Summed up: as §1
In data set [19] the test system is T47D. In words: Induction of apoptosis in human T47D cells at 40 nM incubated for 48 hrs by annexin V FITC and propidium iodide staining based flow cytometry. The data set is classed as functional, cell-based. The gist of the method:
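Annexin V-FITC/PI double staining with flow-cytometric readout. MDA-MB-231, T-47D, SiHa and HeLa cells were treated with graded concentrations for 48 h. MDA-MB-231 and T-47D were grown in DMEM and SiHa in 1640 medium, each with 10% FBS and 1% penicillin/streptomycin at 37°C under 5% CO2. Early- and late-stage apoptotic fractions were scored.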
On the technique in general: Flow cytometry measures light scatter and fluorescence of single cells or particles in a stream.

For data set [20], the system named is T47D. In words: Antiproliferative activity against human T47D cells assessed as reduction in cell viability at 40 nM incubated for 48 hrs by EdU staining based laser scanning confocal microscopy. In kind it is functional. The gist of the method:
as §2

Sequence of RAF proto-oncogene serine/threonine-protein kinase (Homo sapiens) (P04049 whole entry): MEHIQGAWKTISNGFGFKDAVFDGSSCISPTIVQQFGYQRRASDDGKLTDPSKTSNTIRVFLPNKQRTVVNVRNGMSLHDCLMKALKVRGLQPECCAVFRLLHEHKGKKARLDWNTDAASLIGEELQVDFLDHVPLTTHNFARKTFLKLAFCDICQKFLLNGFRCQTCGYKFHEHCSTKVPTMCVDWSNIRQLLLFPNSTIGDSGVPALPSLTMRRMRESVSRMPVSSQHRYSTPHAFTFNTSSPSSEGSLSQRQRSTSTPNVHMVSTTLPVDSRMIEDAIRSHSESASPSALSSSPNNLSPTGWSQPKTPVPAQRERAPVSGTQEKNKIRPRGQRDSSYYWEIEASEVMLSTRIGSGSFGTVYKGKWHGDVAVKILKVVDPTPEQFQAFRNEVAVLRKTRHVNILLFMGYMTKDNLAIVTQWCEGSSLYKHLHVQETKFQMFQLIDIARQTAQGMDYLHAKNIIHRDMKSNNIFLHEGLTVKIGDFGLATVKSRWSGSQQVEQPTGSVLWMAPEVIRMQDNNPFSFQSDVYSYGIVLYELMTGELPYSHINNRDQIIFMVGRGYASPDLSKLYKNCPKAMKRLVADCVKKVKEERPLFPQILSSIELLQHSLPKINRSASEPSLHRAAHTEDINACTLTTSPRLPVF
Sequence of Ephrin type-B receptor 3 (Homo sapiens) (P54753 whole entry, the tested form may be a part): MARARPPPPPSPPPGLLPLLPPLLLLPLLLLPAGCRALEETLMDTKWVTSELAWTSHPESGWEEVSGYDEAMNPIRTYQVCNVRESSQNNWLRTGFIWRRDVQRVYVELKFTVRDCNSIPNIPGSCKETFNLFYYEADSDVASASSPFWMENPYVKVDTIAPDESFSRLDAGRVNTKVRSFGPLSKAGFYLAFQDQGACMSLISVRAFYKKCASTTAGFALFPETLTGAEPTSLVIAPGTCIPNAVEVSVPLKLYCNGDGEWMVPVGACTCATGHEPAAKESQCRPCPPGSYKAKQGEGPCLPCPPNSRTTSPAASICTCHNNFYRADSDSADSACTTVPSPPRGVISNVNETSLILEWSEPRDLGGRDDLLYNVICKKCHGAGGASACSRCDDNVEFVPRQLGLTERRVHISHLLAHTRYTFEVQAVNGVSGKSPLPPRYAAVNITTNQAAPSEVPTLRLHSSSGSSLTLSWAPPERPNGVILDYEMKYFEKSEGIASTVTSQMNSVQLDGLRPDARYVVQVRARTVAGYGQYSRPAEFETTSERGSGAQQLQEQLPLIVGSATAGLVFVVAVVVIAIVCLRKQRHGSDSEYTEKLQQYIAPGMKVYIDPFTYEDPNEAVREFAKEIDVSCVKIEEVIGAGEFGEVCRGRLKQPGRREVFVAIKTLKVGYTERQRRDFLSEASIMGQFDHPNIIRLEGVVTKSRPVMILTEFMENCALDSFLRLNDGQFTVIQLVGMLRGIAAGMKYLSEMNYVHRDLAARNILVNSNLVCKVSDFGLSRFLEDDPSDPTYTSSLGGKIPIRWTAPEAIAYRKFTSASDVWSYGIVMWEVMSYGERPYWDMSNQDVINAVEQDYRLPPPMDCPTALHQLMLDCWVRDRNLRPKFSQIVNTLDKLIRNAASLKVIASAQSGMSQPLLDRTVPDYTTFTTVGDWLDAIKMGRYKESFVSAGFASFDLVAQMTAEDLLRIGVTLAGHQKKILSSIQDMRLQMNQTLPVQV
Sequence of Insulin-like growth factor 1 receptor (Homo sapiens) (P08069 31-736 limits assumed): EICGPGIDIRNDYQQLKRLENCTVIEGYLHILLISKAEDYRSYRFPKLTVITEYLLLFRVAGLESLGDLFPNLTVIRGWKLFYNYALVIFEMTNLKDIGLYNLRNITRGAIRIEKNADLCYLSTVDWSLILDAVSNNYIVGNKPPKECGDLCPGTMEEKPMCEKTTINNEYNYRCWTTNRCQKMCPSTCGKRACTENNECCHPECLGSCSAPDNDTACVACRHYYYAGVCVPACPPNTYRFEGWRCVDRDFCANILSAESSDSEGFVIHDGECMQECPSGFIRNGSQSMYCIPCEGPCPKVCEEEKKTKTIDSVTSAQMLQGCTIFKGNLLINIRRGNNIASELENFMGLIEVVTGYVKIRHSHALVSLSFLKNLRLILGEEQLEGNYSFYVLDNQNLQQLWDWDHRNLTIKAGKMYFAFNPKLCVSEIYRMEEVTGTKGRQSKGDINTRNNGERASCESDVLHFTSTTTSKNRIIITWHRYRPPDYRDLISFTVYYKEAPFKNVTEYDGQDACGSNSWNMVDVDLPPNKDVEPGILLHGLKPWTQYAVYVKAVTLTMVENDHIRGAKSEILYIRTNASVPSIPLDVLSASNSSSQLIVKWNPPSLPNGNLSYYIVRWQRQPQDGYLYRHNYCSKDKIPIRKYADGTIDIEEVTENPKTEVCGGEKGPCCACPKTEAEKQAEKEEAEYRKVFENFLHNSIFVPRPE
Sequence of Insulin-like growth factor 1 receptor (Homo sapiens) (P08069 741-1367 limits assumed): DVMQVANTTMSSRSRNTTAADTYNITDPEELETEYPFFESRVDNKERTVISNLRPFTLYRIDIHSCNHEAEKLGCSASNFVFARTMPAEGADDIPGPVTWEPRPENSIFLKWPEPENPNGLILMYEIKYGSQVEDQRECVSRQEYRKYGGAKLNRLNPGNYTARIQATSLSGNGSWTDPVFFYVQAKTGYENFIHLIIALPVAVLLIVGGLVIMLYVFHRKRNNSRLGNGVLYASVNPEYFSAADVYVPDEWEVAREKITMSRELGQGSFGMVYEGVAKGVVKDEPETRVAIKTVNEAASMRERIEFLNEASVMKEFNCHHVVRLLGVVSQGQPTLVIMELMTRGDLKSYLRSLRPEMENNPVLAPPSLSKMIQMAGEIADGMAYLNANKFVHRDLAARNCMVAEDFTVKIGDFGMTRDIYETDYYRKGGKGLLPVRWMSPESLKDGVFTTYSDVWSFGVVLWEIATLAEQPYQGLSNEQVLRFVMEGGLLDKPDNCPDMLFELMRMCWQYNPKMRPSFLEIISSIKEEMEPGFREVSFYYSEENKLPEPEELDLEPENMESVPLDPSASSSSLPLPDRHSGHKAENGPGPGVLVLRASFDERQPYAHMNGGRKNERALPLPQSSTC
Sequence of Mast/stem cell growth factor receptor Kit (Homo sapiens) (P10721 whole entry): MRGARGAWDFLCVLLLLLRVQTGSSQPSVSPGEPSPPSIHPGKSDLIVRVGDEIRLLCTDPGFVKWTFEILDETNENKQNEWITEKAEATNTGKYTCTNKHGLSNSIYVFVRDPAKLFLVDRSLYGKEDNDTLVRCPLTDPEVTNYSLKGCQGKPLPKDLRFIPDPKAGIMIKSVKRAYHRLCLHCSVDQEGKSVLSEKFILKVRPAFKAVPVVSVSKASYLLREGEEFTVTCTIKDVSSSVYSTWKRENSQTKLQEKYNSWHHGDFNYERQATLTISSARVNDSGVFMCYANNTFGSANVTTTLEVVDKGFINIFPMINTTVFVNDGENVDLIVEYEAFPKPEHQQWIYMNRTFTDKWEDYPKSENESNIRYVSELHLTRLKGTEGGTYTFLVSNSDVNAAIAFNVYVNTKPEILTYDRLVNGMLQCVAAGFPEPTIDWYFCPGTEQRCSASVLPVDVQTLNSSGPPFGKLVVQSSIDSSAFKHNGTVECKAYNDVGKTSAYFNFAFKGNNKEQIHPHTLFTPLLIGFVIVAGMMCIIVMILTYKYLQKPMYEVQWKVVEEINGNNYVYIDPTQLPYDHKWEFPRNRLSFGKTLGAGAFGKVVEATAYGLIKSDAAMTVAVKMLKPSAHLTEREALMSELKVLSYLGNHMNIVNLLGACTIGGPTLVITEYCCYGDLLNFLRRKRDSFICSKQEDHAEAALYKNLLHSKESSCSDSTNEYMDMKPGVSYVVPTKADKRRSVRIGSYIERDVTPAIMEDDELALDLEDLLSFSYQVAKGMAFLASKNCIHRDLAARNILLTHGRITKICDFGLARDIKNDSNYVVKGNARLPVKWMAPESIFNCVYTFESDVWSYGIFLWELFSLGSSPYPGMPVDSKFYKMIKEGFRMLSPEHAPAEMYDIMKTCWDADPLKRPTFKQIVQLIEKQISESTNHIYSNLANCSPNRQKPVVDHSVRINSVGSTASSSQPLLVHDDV
Sequence of Activin receptor type-1-like (Homo sapiens) (P37023 whole entry): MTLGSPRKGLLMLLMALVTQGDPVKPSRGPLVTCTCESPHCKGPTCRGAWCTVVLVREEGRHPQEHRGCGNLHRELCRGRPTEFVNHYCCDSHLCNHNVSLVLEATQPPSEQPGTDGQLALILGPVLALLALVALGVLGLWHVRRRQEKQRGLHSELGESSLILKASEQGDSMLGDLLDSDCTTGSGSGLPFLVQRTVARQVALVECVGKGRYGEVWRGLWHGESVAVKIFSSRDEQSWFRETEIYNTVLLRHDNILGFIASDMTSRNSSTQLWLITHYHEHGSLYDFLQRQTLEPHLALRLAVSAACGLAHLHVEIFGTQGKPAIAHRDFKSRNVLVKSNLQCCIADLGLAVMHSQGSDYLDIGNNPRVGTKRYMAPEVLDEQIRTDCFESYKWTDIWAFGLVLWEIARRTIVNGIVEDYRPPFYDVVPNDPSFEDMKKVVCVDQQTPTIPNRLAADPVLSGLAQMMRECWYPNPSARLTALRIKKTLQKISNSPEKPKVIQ

Usually inhibition stands for the share of the control response that was lost under treatment. On to `Cc1ccc(NC(=O)C2(C(=O)Nc3ccc(Nc4ncc(F)c(-c5cc(F)c6nc(C)n(C(C)C)c6c5)n4)cc3)CC2)cc1`, for which the inhibition amounted to 0% in data set [1]; 0% in [2]; 37% in data set [4]; 17% in data set [5]; 55% in [7]; 2% in [8]. Also, the inhibition in data set [9] was 31%; in data set [10] it was 8%; in [11], 0%; in [12], 40%; in data set [13] it was 55%; in data set [14] it was 0%. Also, the inhibition in data set [15] worked out at 58%; in data set [16], 12%; in data set [17] it was 30%; in data set [18], 0%. Moreover, the Activity entry in data set [3] and in data set [6] was “Non-Toxic” in each case. In addition, the inhibition result in the data set on HeLa was “Active”.
On to `COc1cc2nccc(Oc3ccc(NC(=O)C4(C(=O)Nc5ccc(F)cc5)CC4)cc3)c2cc1OC` [CABOZANTINIB], for which the outcome in the data set on T47D [19] was Active. Besides, the inhibition entry in the data set with T47D [20] was “Active”.
